Consider two compounds from ChEMBL document CHEMBL1275487, “Reduced biocide susceptibility in Candida albicans biofilms” (Antimicrob Agents Chemother, 2008).

Some results are limits rather than exact numbers.

Experiment [1] has as its system Candida albicans. Nature of the experiment: Antifungal activity against Candida albicans DAY 185 assessed as decrease mature biofilm burden after 24 hrs by XTT reduction assay. In kind it is functional, organism-based. In outline: (§1)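 Biofilms formed in 96-well polystyrene plates in RPMI-MOPS, inoculum 10^6 to 10^7 cells/well, 24 h at 30°C, then washed twice with PBS. Biocides were added with fresh medium to the 24 h mature biofilms (H2O2 1 to 1,000 mM; EtOH 0.05 to 50%; SDS 0.0004 to 0.4%). After a further 24 h at 30°C, metabolic activity was read by XTT reduction. EC50 and EC80 are the concentrations giving 50% and 80% reduction in OD versus no-drug controls. Triplicate, two occasions.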
Background: Formazan colour is commonly taken as a measure of viable cells.

Experiment [2] has as its system Candida albicans. Nature of the experiment: FICI in Candida albicans DAY 185 after 24 hrs in presence of fluconazole. In kind it is functional. The method in brief: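 Checkerboard format on 24 h mature biofilms, with each biocide combined with fluconazole (0.0625 to 1,000 μg/ml). Incubation was 24 h with the combination, followed by an XTT reduction readout against no-drug controls. Fractional inhibitory concentration indices were calculated to gauge how each biocide affects fluconazole activity.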

Experiment [3] has as its system Candida albicans. Nature of the experiment: Antifungal activity against Candida albicans DAY 185 assessed as inhibition of biofilm formation after 24 hrs by XTT reduction assay. In kind it is functional, organism-based. The method in brief:
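Biocides were added to the wells at the time of inoculation in 96-well polystyrene plates (RPMI-MOPS, 10^6 to 10^7 cells/well) and incubated 24 h at 30°C (H2O2 1 to 1,000 mM; EtOH 0.05 to 50%; SDS 0.0004 to 0.4%). XTT reduction was then read. EC50 and EC80 are the concentrations giving 50% and 80% OD reduction versus no-drug controls. Triplicate, two occasions.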

Experiment [4] deals with Nakaseomyces glabratus. Nature of the experiment: Antifungal activity against Candida glabrata 5740 assessed as decrease mature biofilm burden after 24 hrs by XTT reduction assay. In kind it is functional, organism-based. In outline: as §1
Experiment [5] deals with Candida albicans. The experiment can be described thus: Antifungal activity against Candida albicans DAY 185 grown as planktonic cells using 10^6 to 10^7 cells by CLSI method. In kind it is functional, organism-based. The method in brief:
(§2)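 Planktonic susceptibility was tested by the CLSI method with the inoculum raised to the mature-biofilm cell density (10^6 to 10^7 cells/well) in RPMI-MOPS. EC50 and EC80 values were derived. Triplicate, two occasions.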

In experiment [6] the test system is Candida albicans. Nature of the experiment: Antifungal activity against Candida albicans K1 grown as planktonic cells using 10^6 to 10^7 cells by CLSI method. Format: functional, organism-based. The method in brief:
as §2

Experiment [7] relates to Candida parapsilosis. The experiment can be described thus: Antifungal activity against Candida parapsilosis 5986 assessed as decrease mature biofilm burden after 24 hrs by XTT reduction assay. In kind it is functional, organism-based. In outline: as §1
The test system of experiment [8] is Nakaseomyces glabratus. Nature of the experiment: Antifungal activity against Candida glabrata 5740 grown as planktonic cells using 10^6 to 10^7 cells by CLSI method. Format: functional, organism-based. In outline:
as §2

For experiment [9], the system named is Candida albicans. The experiment can be described thus: Antifungal activity against Candida albicans K1 grown as planktonic cells by CLSI method. In kind it is functional. The method in brief: (§3)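 Planktonic biocide MICs were determined by CLSI broth microdilution using CLSI endpoints, with the standard CLSI inoculum (0.5 × 10^3 to 2.5 × 10^3 CFU/ml) in RPMI-MOPS. Triplicate, two occasions.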

Experiment [10] has as its system Candida parapsilosis. The experiment can be described thus: Antifungal activity against Candida parapsilosis 5986 grown as planktonic cells using 10^6 to 10^7 cells by CLSI method. In kind it is functional, organism-based. In outline: as §2
Experiment [11] relates to Candida parapsilosis. Nature of the experiment: Antifungal activity against Candida parapsilosis 5986 grown as planktonic cells by CLSI method. In kind it is functional. In outline:
as §3

Experiment [12] deals with Candida albicans. Nature of the experiment: Antifungal activity against Candida albicans K1 assessed as decrease mature biofilm burden after 24 hrs by XTT reduction assay. Format: functional, organism-based. In outline:
as §1

Experiment [13] relates to Candida albicans. The experiment can be described thus: Antifungal activity against Candida albicans DAY 185 grown as planktonic cells by CLSI method. Format: functional. The method in brief: as §3
The test system of experiment [14] is Nakaseomyces glabratus. The experiment can be described thus: Antifungal activity against Candida glabrata 5740 grown as planktonic cells by CLSI method. Format: functional. In outline: as §3

For the compound `CCO` [ALCOHOL], the EC50 is 35% in the experiment on Candida albicans [1]; 35% with Candida albicans [3]; 25% in the experiment on Nakaseomyces glabratus [4]; 6% in the experiment on Candida albicans [5]; 6% in the experiment on Candida albicans [6]; 25% in the experiment on Candida parapsilosis [7]. Also, the figures for the EC50 in the experiment with Nakaseomyces glabratus [8], in the experiment with Candida parapsilosis [10] and with Candida albicans [12] were 13%, 6% and 25%, respectively. Further, the EC80 with Candida albicans [1] is recorded as 40%; in the experiment on Candida albicans [3], 35%; in the experiment with Nakaseomyces glabratus [4], 25%; with Candida albicans [5] it was 13%; in the experiment on Candida albicans [6] it was 13%; with Candida parapsilosis [7], 25%. Further, the EC80 in the experiment with Nakaseomyces glabratus [8] is given as 13%; in the experiment with Candida parapsilosis [10], 6%; in the experiment on Candida albicans [12], 25%. Moreover, the “fractional inhibitory concentration index (FICI)” value with Candida albicans [2] is given as less than 0.5. Besides, the MIC against Candida albicans [9] was found to be 1.5%; in the experiment on Candida parapsilosis [11] it was 1.5%; in the experiment on Candida albicans [13] it was 3%; against Nakaseomyces glabratus [14], 3%.

Turning to `CCCCCCCCCCCCOS(=O)(=O)[O-].[Na+]` [SODIUM LAURYL SULFATE], the EC50 with Candida albicans [1] was 0.15%; in the experiment with Candida albicans [3], 0.05%; with Nakaseomyces glabratus [4], 0.05%; with Candida albicans [5] it was 0.05%; in the experiment with Candida albicans [6] it was 0.03%; with Candida parapsilosis [7] it was 0.05%. Besides, the EC50 is 0.03% in the experiment with Nakaseomyces glabratus [8], 0.03% with Candida parapsilosis [10] and 0.05% with Candida albicans [12]. The EC80 in the experiment with Candida albicans [1] came out at 0.15%; in the experiment with Candida albicans [3], 0.1%; in the experiment on Nakaseomyces glabratus [4], 0.05%; in the experiment on Candida albicans [5], 0.05%; in the experiment on Candida albicans [6] it was 0.05%; in the experiment on Candida parapsilosis [7] it was 0.1%. Besides, the EC80 with Nakaseomyces glabratus [8] was 0.03%; with Candida parapsilosis [10] it was 0.05%; in the experiment with Candida albicans [12] it was 0.1%. The “fractional inhibitory concentration index (FICI)” value in the experiment on Candida albicans [2] is listed as 1. Also, the MIC against Candida albicans [9], with Candida parapsilosis [11], with Candida albicans [13] and in the experiment with Nakaseomyces glabratus [14] was 0.01% in each case.
